In ChEMBL document CHEMBL1144871, “Synthesis of substituted 6-anilinouracils and their inhibition of DNA polymerase IIIC and Gram-positive bacterial growth” (J Med Chem, 2003):
≈ marks a conversion by molar mass, not a printed value.

Tests used:
[1] = tested on: Enterococcus faecalis; experiment: Antibacterial activity against vancomycin-resistant strain of Enterococcus faecalis(VRE) was determined; assay type: functional
In short: (§1)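 MIC by broth microdilution. Log-phase cultures in Luria broth, seeded at (3-7) × 10⁵ CFU/mL stocks. Compound from DMSO stock, 2-fold serial dilutions giving five concentrations from 20 to 1.25 µg/mL, final 1% DMSO, with untreated and DMSO controls. Duplicate assays, 37 °C for 16 to 24 h, growth read as OD 600 nm. MIC is the averaged lowest concentration preventing growth.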

[2] = tested on: Enterococcus faecium; experiment: Antibacterial activity against Enterococcus faecium was determined; assay type: functional, enterococcus fecium
In short: (§2)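 Broth microdilution MIC. Log-phase cultures grown in Luria broth; wells seeded from stocks at (3-7) × 10⁵ CFU/mL. DMSO stocks diluted 2-fold to five concentrations, 20 to 1.25 µg/mL, plus untreated control; 1% DMSO final in all wells. Duplicate assays, 37 °C for 16 to 24 h, growth read as OD600. MIC taken as lowest concentration preventing growth, averaged.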

[3] = tested on: Escherichia coli; experiment: Antibacterial activity against Escherichia coli was determined; assay type: functional; in short: as §2
[4] = tested on: Staphylococcus aureus; experiment: Antibacterial activity against methicillin-resistant strain of Staphylococcus aureus(MRSA B42876) was determined; assay type: functional; in short: as §1
[5] = tested on: Enterococcus faecalis; experiment: Antibacterial activity against Enterococcus faecalis was determined; assay type: functional; in short: as §1
[6] = tested on: Staphylococcus aureus; experiment: Antibacterial activity against Staphylococcus aureus(smith) was determined; assay type: functional
[7] = molecular target: DNA polymerase III PolC-type (Bacillus subtilis (strain 168), UniProt P13267); experiment: Inhibitory activity against DNA polymerase IIIC from Bacillus subtilis was determined
Chain of DNA polymerase III PolC-type (P13267 whole entry, the tested form may be a part): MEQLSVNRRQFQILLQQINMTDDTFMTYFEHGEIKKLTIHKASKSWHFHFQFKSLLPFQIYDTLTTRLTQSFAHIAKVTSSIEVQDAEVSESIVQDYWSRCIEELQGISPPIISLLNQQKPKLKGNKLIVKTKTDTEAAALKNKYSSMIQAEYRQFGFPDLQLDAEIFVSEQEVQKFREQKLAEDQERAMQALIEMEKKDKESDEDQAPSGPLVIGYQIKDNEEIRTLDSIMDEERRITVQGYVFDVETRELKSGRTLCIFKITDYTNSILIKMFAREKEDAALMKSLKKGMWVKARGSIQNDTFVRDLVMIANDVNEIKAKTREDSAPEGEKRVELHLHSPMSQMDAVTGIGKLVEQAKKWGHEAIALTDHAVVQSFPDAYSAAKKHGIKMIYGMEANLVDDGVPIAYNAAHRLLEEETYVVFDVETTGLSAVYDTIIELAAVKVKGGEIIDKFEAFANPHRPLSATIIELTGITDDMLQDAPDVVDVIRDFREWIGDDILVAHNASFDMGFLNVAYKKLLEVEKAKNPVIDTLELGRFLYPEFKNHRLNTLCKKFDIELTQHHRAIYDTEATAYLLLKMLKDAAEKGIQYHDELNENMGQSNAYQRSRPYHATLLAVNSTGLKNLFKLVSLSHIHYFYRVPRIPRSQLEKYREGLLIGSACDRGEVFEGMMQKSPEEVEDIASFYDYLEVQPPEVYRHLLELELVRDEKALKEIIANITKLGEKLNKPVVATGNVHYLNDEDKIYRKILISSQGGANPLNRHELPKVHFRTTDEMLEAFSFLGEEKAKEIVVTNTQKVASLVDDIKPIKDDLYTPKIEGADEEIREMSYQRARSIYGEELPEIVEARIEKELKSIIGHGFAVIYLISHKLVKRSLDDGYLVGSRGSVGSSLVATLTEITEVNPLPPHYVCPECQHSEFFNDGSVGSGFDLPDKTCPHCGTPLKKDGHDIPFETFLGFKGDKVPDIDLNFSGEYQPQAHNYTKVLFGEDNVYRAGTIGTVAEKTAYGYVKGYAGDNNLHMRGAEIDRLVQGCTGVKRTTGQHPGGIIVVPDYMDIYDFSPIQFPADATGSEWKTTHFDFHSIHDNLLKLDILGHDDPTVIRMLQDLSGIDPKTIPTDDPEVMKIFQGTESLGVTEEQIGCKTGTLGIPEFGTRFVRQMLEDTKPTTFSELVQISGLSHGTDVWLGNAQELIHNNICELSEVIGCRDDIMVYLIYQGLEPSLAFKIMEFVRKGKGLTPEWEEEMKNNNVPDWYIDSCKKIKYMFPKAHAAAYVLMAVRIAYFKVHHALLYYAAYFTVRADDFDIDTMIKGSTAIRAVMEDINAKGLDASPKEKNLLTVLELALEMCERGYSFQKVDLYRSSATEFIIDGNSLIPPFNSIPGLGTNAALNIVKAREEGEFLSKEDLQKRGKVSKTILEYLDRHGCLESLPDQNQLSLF
In short: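 Homogeneous recombinant B. subtilis pol IIIC, 0.025-0.06 units, added to buffered Mg²⁺/DTT/glycerol mix with dATP, dCTP, dTTP, [³H]dTTP and activated calf thymus DNA, no dGTP ("truncated" assay). Compound serial dilutions in DMSO added before enzyme. 10 min at 30 °C, TCA-pyrophosphate stop, acid-precipitated DNA filtered and scintillation counted. Apparent Ki read directly; duplicates.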

[8] = tested on: Bacillus subtilis; experiment: Antibacterial activity against Bacillus subtilis was determined; assay type: functional
[9] = tested on: Staphylococcus aureus; experiment: Antibacterial activity against Staphylococcus aureus was determined; assay type: functional

| SMILES | MIC [1] [µg/mL] | MIC [2] [µg/mL] | MIC [3] [µg/mL] | MIC [4] [µg/mL] | MIC [5] [µg/mL] | MIC [6] [µg/mL] | Ki [7] [nM] | MIC [8] [µg/mL] | MIC [9] [µg/mL] |
| --- | --- | --- | --- | --- | --- | --- | --- | --- | --- |
| CCc1cc(Nc2cc(=O)n(CCCCN3CCC(O)(c4ccc(Cl)c(C(F)(F)F)c4)CC3)c(=O)[nH]2)ccc1C | 2.5 (≈ 4.32 µM) | 2.5 (≈ 4.32 µM) | > 20 | – | – | – | – | – | – |
| CCc1cc(Nc2cc(=O)n(CCCCN3CCN(C(=O)c4ccco4)CC3)c(=O)[nH]2)ccc1C | 10 (≈ 20.9 µM) | 10 (≈ 20.9 µM) | > 20 | 20 (≈ 41.7 µM) | 5 (≈ 10.4 µM) | 5 (≈ 10.4 µM) | – | – | – |
| CCc1cc(Nc2cc(=O)n(CCCCO)c(=O)[nH]2)ccc1C | 2.5 (≈ 7.88 µM) | 2.5 (≈ 7.88 µM) | > 20 | – | – | – | 63 | – | – |
| COCCCCn1c(=O)cc(Nc2ccc(C)c(CSC#N)c2)[nH]c1=O | – | > 20 | > 20 | – | > 20 | > 20 | 60 | > 20 | > 20 |
| COCCCCn1c(=O)cc(Nc2ccc(C)c(Br)c2)[nH]c1=O | 2.5 (≈ 6.54 µM) | 5 (≈ 13.1 µM) | > 20 | 5 (≈ 13.1 µM) | 5 (≈ 13.1 µM) | 2.5 (≈ 6.54 µM) | 129 | 2.5 (≈ 6.54 µM) | 5 (≈ 13.1 µM) |
| COCCCCn1c(=O)cc(Nc2ccc(C)c(CS)c2)[nH]c1=O | – | > 20 | > 20 | – | > 20 | > 20 | 180 | > 20 | > 20 |
| CCc1cc(Nc2cc(=O)n(CCCCN3CCSCC3)c(=O)[nH]2)ccc1C | 5 (≈ 12.4 µM) | 5 (≈ 12.4 µM) | > 20 | 20 (≈ 49.7 µM) | 5 (≈ 12.4 µM) | – | – | – | 20 (≈ 49.7 µM) |
| C=Cc1cc(Nc2cc(=O)n(CCCCOC)c(=O)[nH]2)ccc1C | 10 (≈ 30.4 µM) | 5 (≈ 15.2 µM) | > 20 | 10 (≈ 30.4 µM) | 10 (≈ 30.4 µM) | 5 (≈ 15.2 µM) | 560 | < 1.25 | 5 (≈ 15.2 µM) |
| COCCCCn1c(=O)cc(Nc2ccc(C)c(CO)c2)[nH]c1=O | – | > 20 | > 20 | – | > 20 | > 20 | 20000 | > 20 | > 20 |
| COCCCCn1c(=O)cc(Nc2ccc(C)c(C(C)=O)c2)[nH]c1=O | – | > 20 | > 20 | – | > 20 | > 20 | 3260 | > 20 | > 20 |
| CCc1cc(Nc2cc(=O)n(CCCCN)c(=O)[nH]2)ccc1C.Cl | – | – | > 20 | – | – | – | 62 | – | – |
| COCCCCn1c(=O)cc(Nc2ccc(C)c(C(C)Cl)c2)[nH]c1=O (stereo not drawn) | – | > 20 | > 20 | – | > 20 | > 20 | 6470 | > 20 | > 20 |
| CCc1cc(Nc2cc(=O)n(CCCCN3CCN(c4ccc(F)cc4)CC3)c(=O)[nH]2)ccc1C | 5 (≈ 10.4 µM) | 5 (≈ 10.4 µM) | > 20 | 20 (≈ 41.7 µM) | 10 (≈ 20.9 µM) | – | – | – | 10 (≈ 20.9 µM) |
| COCCCCn1c(=O)cc(Nc2ccc(C)c(I)c2)[nH]c1=O | 5 (≈ 11.6 µM) | 10 (≈ 23.3 µM) | > 20 | 5 (≈ 11.6 µM) | 10 (≈ 23.3 µM) | 5 (≈ 11.6 µM) | 310 | 5 (≈ 11.6 µM) | 10 (≈ 23.3 µM) |
| CCc1cc(Nc2cc(=O)n(CCCCN3CCNCC3)c(=O)[nH]2)ccc1C.Cl.Cl | – | > 20 | > 20 | – | > 20 | > 20 | 30 | 20 | > 20 |
| C=C(C)c1cc(Nc2cc(=O)n(CCCCOC)c(=O)[nH]2)ccc1C | 20 (≈ 58.2 µM) | 20 (≈ 58.2 µM) | > 20 | > 20 | 20 (≈ 58.2 µM) | 10 (≈ 29.1 µM) | 565 | 2.5 (≈ 7.28 µM) | 20 (≈ 58.2 µM) |
| CCOC(=O)CC1CN(CCCCn2c(=O)cc(Nc3ccc(C)c(CC)c3)[nH]c2=O)CCO1 (stereo not drawn) | – | 10 (≈ 21.2 µM) | > 20 | 20 (≈ 42.3 µM) | > 20 | 20 (≈ 42.3 µM) | 26 | 5 (≈ 10.6 µM) | 20 (≈ 42.3 µM) |
| CCc1cc(Nc2cc(=O)n(CCCCN3CCOCC3)c(=O)[nH]2)ccc1C | – | – | > 20 | – | – | – | – | – | – |

| SMILES | MIC [1] [µg/mL] | MIC [2] [µg/mL] | MIC [3] [µg/mL] | MIC [4] [µg/mL] | MIC [5] [µg/mL] | MIC [6] [µg/mL] | Ki [7] [nM] | MIC [8] [µg/mL] | MIC [9] [µg/mL] |
| --- | --- | --- | --- | --- | --- | --- | --- | --- | --- |
| CCc1cc(Nc2cc(=O)n(CCCCN3CCN(Cc4ccccc4)CC3)c(=O)[nH]2)ccc1C | 5 (≈ 10.5 µM) | 10 (≈ 21 µM) | > 20 | 10 (≈ 21 µM) | 10 (≈ 21 µM) | 10 (≈ 21 µM) | 22 | 20 (≈ 42 µM) | 20 (≈ 42 µM) |
| CCc1cc(Nc2cc(=O)n(CCCCN=[N+]=[N-])c(=O)[nH]2)ccc1C | 2.5 (≈ 7.3 µM) | < 1.25 | > 20 | > 20 | 5 (≈ 14.6 µM) | 2.5 (≈ 7.3 µM) | 120 | < 1.25 | 2.5 (≈ 7.3 µM) |
| COCCCCn1c(=O)cc(NCc2ccc(Cl)c(Cl)c2)[nH]c1=O | 5 (≈ 13.4 µM) | 5 (≈ 13.4 µM) | > 20 | 20 (≈ 53.7 µM) | 5 (≈ 13.4 µM) | 5 (≈ 13.4 µM) | 80 | 3.75 (≈ 10.1 µM) | 10 (≈ 26.9 µM) |
| CCc1cc(Nc2cc(=O)n(CCCCN3CCC(O)(c4ccc(Cl)cc4)CC3)c(=O)[nH]2)ccc1C | 10 (≈ 19.6 µM) | 5 (≈ 9.78 µM) | > 20 | 5 (≈ 9.78 µM) | 5 (≈ 9.78 µM) | 5 (≈ 9.78 µM) | – | – | – |
| CCc1cc(Nc2cc(=O)n(CCCCN3CCN(c4ncccn4)CC3)c(=O)[nH]2)ccc1C | 5 (≈ 10.8 µM) | 5 (≈ 10.8 µM) | > 20 | 10 (≈ 21.6 µM) | 5 (≈ 10.8 µM) | 10 (≈ 21.6 µM) | – | – | – |
| COCCCCn1c(=O)cc(Nc2ccc(C)c(Cl)c2)[nH]c1=O | 5 (≈ 14.8 µM) | 5 (≈ 14.8 µM) | > 20 | > 20 | 5 (≈ 14.8 µM) | 5 (≈ 14.8 µM) | 42 | < 1.25 | 10 (≈ 29.6 µM) |
| COCCCCn1c(=O)cc(Nc2ccc(C)c(CCl)c2)[nH]c1=O | – | > 20 | > 20 | 20 (≈ 56.8 µM) | > 20 | 20 (≈ 56.8 µM) | 40 | 5 (≈ 14.2 µM) | 20 (≈ 56.8 µM) |
| CCc1cc(Nc2cc(=O)n(CCCCOC)c(=O)[nH]2)ccc1C | 2.5 (≈ 7.54 µM) | – | > 20 | – | – | – | 88 | – | – |
| Cc1ccc(Nc2cc(=O)n(CCCCO)c(=O)[nH]2)cc1I | 2.5 (≈ 6.02 µM) | 5 (≈ 12 µM) | > 20 | 5 (≈ 12 µM) | 5 (≈ 12 µM) | 5 (≈ 12 µM) | 67 | 5 (≈ 12 µM) | 10 (≈ 24.1 µM) |
| COCCCCn1c(=O)cc(Nc2ccc(C)c(C(C)O)c2)[nH]c1=O (stereo not drawn) | – | > 20 | > 20 | – | > 20 | > 20 | 2100 | > 20 | > 20 |
| COCCCCn1c(=O)cc(Nc2ccc(C)c(C)c2)[nH]c1=O | 10 (≈ 31.5 µM) | 20 (≈ 63 µM) | > 20 | 10 (≈ 31.5 µM) | 10 (≈ 31.5 µM) | 10 (≈ 31.5 µM) | 550 | 2.5 (≈ 7.88 µM) | 20 (≈ 63 µM) |
| COCCCCn1c(=O)cc(Nc2ccc(C)c(CC#N)c2)[nH]c1=O | – | 20 (≈ 58.4 µM) | > 20 | – | > 20 | 20 (≈ 58.4 µM) | 1020 | 20 (≈ 58.4 µM) | > 20 |
| CCc1cc(Nc2cc(=O)n(CCCCN3CCC(O)(c4ccccc4)CC3)c(=O)[nH]2)ccc1C | 10 (≈ 21 µM) | 10 (≈ 21 µM) | > 20 | 20 (≈ 42 µM) | 20 (≈ 42 µM) | 20 (≈ 42 µM) | 67 | 20 (≈ 42 µM) | 20 (≈ 42 µM) |
| CCOC1CN(CCCCn2c(=O)cc(Nc3ccc(C)c(CC)c3)[nH]c2=O)CCO1 (stereo not drawn) | 10 (≈ 23.2 µM) | 20 (≈ 46.5 µM) | > 20 | 20 (≈ 46.5 µM) | 10 (≈ 23.2 µM) | 20 (≈ 46.5 µM) | 43 | 2.5 (≈ 5.81 µM) | 10 (≈ 23.2 µM) |
| CCc1cc(Nc2cc(=O)n(CCCCI)c(=O)[nH]2)ccc1C | – | > 20 | > 20 | – | > 20 | > 20 | 140 | > 20 | > 20 |
| CCc1cc(Nc2cc(=O)n(CCCCN3CCCCC3)c(=O)[nH]2)ccc1C | 10 (≈ 26 µM) | 20 (≈ 52 µM) | > 20 | 40 (≈ 104 µM) | 20 (≈ 52 µM) | 40 (≈ 104 µM) | 28 | 10 (≈ 26 µM) | 20 (≈ 52 µM) |
| O=C(O)c1cn(C2CC2)c2cc(N3CCNCC3)c(F)cc2c1=O [CIPROFLOXACIN] | 20 (≈ 60.4 µM) | – | 0.313 (≈ 0.945 µM) | – | – | – | – | – | – |
| CN[C@H](CC(C)C)C(=O)N[C@H]1C(=O)N[C@@H](CC(N)=O)C(=O)N[C@H]2C(=O)N[C@H]3C(=O)N[C@H](C(=O)N[C@H](C(=O)O)c4cc(O)cc(O)c4-c4cc3ccc4O)[C@H](O)c3ccc(c(Cl)c3)Oc3cc2cc(c3O[C@@H]2O[C@H](CO)[C@@H](O)[C@H](O)[C@H]2O[C@H]2C[C@](C)(N)[C@H](O)[C@H](C)O2)Oc2ccc(cc2Cl)[C@H]1O [VANCOMYCIN] | > 20 | – | > 20 | – | – | – | – | – | – |
